Consider five compounds from ChEMBL document CHEMBL2417396 (J Nat Prod, 2013).

Activity calls are given as the source filed them. The calls are words filed in the database; no cut-off is given here. Bounds are passed on as bounds.

One experiment has as its system NCI-H460. The experiment in a line: Cytotoxicity against human NCI-H460 cells by SRB assay. The experiment is classed as functional. Put shortly: (§1)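 Cell lines obtained from ATCC and kept in recommended media containing gentamicin and amphotericin B. Growth inhibition was measured by the NCI standard sulforhodamine B assay. GI50 is the drug concentration calculated to halve net protein increase relative to untreated cells. Values are averages of at least three separate experiments, each run in triplicate.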
On the technique in general: In SRB staining, fixed cells bind dye roughly in proportion to their protein.

The subject of a further experiment is DU-145. Briefly: Cytotoxicity against human DU145 cells by SRB assay. The experiment is classed as functional. Put shortly:
as §1

For experiment [1], the target named is T1, Tubulin (Homo sapiens) (UniProt P68371+Q9H4B7+P0DPH7+P68366+Q13509+Q71U36+P04350+Q3ZCM7+P07437+P68363+Q9BQE3+Q6PEY2+Q13885+Q9BVA1+Q9BUF5). The experiment in a line: Displacement of [3H]colchicine from tubulin (unknown origin) at 50 uM. Format: protein-complex assay. In outline:
(§2)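 Colchicine binding assay with 1 μM tubulin and 5.0 μM [3H]colchicine. Inhibitor tested at 50, 5 and/or 1 μM.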
For orientation: Displacement assays read how much labelled ligand stays bound in the presence of the test substance.

A short description of experiment [2]: Inhibition of bovine brain tubulin polymerization after 20 mins. More on the design: species or system Bos taurus. In outline:
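Purified bovine brain tubulin, 10 μM (1.0 mg/mL), preincubated with a concentration series in glutamate buffer at 30 °C, then cooled to 0 °C. GTP added, then warmed to 30 °C to start assembly. Turbidity read at 350 nm, with disassembly checked by cooling.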

The next experiment deals with SK-OV-3. The experiment in a line: Cytotoxicity against human SKOV3 cells by SRB assay. The experiment is classed as functional. In outline: as §1
A further experiment deals with Mus musculus. Briefly: Vascular disrupting activity in human PC3 cells xenografted SCID mouse assessed as decrease of blood flow in tumor at 350 mg/kg, ip after 80 mins by bioluminescence imaging analysis. Format: functional, organism-based. Set-up: dose 350 mg/kg. Particulars: PC-3. A general note: Xenograft models place foreign cells or tissue in a host animal.
Experiment [3] deals with T1, Tubulin (Homo sapiens). The experiment in a line: Displacement of [3H]colchicine from tubulin (unknown origin) at 5 uM. Format: protein-complex assay. Put shortly: as §2

For orientation: GI50 means the concentration that inhibits growth by half. Read a low GI50 as more potent growth inhibition. In the case of `COc1ccc(/C=C\c2cc(OC)c(OC)c(OC)c2)cc1OP(=O)(O)O` [FOSBRETABULIN DISODIUM], the GI50 stood at 66 nM in the experiment with NCI-H460 and 16 nM with DU-145.

As a reminder, the inhibition is the share of the control response that was lost under treatment. One may read the IC50 as the concentration needed to halve the response being measured. High values mean weaker potency in that assay, low ones greater potency in that assay. For `COc1ccc2c(C(=O)c3cc(OC)c(OC)c(OC)c3)c(-c3ccc(OC)c(O)c3)n(C)c2c1`, the 50% growth inhibitory concentration (GI50) in the experiment with NCI-H460 was 4140 nM; in the experiment with DU-145, 2680 nM; with SK-OV-3, 2050 nM. This compound also displayed an inhibition on Tubulin (Homo sapiens) [1] of 34%. Also, in experiment [2], the IC50 was above 20000 nM.

For `COc1ccc(/C=C\c2cc(OC)c(OC)c(OC)c2)cc1O` [COMBRETASTATIN A4], the 50% growth inhibitory concentration (GI50) was 2.8 nM in the experiment with NCI-H460, 0.54 nM in the experiment on DU-145 and 0.42 nM with SK-OV-3.

For the compound `COc1ccc2c(C(=O)c3cc(OC)c(OC)c(OC)c3)c(-c3ccc(OC)c(OP(=O)(O)O)c3)n(C)c2c1`, the concentration for 50% growth inhibition (GI50) with NCI-H460 came to 3560 nM; with DU-145, 4670 nM; in the experiment on SK-OV-3, 8640 nM. Also, the inhibition at Tubulin (Homo sapiens) [1] worked out at 29%. In experiment [2], the concentration for half-maximal inhibition (IC50) is above 20000 nM.

For the compound `COc1ccc2c(C(=O)c3cc(OC)c(OC)c(OC)c3)c(-c3ccc(OC)c(OP(=O)(O)O)c3)[nH]c2c1`, in the experiment with Mus musculus, the outcome was Active. Also, the GI50 came out at 31.1 nM in the experiment with NCI-H460, 29.7 nM with DU-145 and 22.3 nM with SK-OV-3. This compound also had an IC50 in experiment [2] of 4200 nM. Moreover, on Tubulin (Homo sapiens) [3], the inhibition was 26%.
